Results on five compounds are retold here after PMC7699451 (Drug Design, Development and Therapy, 2020).

Read-outs that look alike come from different tables or passages of the source. Bounds are passed on as bounds.

Series [1] can be described thus: Safety and tolerability, adverse events. It is filed as in vivo, human. In short, it runs like this:
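Adverse events, physical examinations, vital signs, 12-lead ECG and clinical laboratory tests were monitored throughout the crossover study in dosed healthy men. Investigators assessed whether each adverse event was related to treatment.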

Series [2] deals with serum insulin. The series is described as follows: Oral glucose tolerance test, serum insulin. The following applies: OGTT 75 g glucose, steady-state; mean ± SD; N = 34. It is filed as in vivo, human. The method in brief:
(§1)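 Healthy Korean men aged 19–45 years (BMI 18–27 kg/m2) in a randomized, open-label, 3-period crossover study. Treatments were oral once daily: DPP-4 inhibitor 5 mg, sulfonylurea 4 mg, or both. After an overnight fast, subjects took 75 g glucose; serum glucose and insulin were sampled at 0, 0.25, 0.5, 1, 1.5, 2 and 3 h, at baseline (day −1) and at steady state. Peaks were read directly; areas used the linear trapezoidal method. Δ values subtracted baseline at each time point.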

Series [3] can be described thus: Plasma pharmacokinetics at steady-state, LC-MS/MS, noncompartmental analysis. It is filed as in vivo, human. The following applies: for CLss/F / Ctrough,ss / MR, metabolic ratio (AUCτ,ss of metabolite/AUCτ,ss of parent) / AUCτ,ss / Cmax,ss: mean ± SD, N = 34. In short, it runs like this:
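Oral DPP-4 inhibitor 5 mg once daily, alone for 7 days or with sulfonylurea 4 mg. Plasma was sampled pre-dose and at 1, 2, 3, 4, 5, 6, 8 and 12 h at steady state, spun at 1900 g (4°C, 10 min) and frozen below −70°C. LC-MS/MS was linear over 0.1–60 μg/L. Noncompartmental analysis: Cmax,ss observed; AUCτ,ss and CLss by the linear-log trapezoidal method.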

Series [4] in a line: Urinary excretion of evogliptin at steady-state. It is filed as in vivo, human. The note with it: for CL renal: human, urine and plasma, oral. The method in brief:
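At steady state of oral DPP-4 inhibitor 5 mg once daily, urine was collected over 0–24 h and frozen below −70°C. Parent drug was measured by LC-MS/MS (linear 5–50,000 μg/L). feτ,ss was the amount excreted unchanged divided by that day's dose. Renal clearance was the amount excreted divided by plasma AUCτ,ss.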

For series [5] the following is noted: cited from earlier work.
Series [6] deals with serum glucose. The series is described as follows: Oral glucose tolerance test, serum glucose. The note with it: OGTT 75 g glucose, steady-state, mean ± SD, N = 34. It is filed as in vivo, human. In short, it runs like this:
as §1

The test system of series [7] is CYP enzymes. The note with it: ref unpublished in-house data; cited from earlier work.
Where [8] appears, read: EVO+GLI: evogliptin 5 mg and glimepiride 4 mg once daily.
Where [9] appears, read: EVO+GLI: evogliptin 5 mg and glimepiride 4 mg once daily, plasma.
Where [10] appears, read: EVO: evogliptin 5 mg once daily.
Setting [11] is: EVO: evogliptin 5 mg once daily, plasma.
Where [12] appears, read: GLI: glimepiride 4 mg once daily.
Setting [13] is: GLI: glimepiride 4 mg once daily, plasma.

With `CC(C)(C)OC[C@@H]1C(=O)NCCN1C(=O)C[C@H](N)Cc1cc(F)c(F)cc1F` [Evogliptin, evogliptin], the “Diarrhea: number of subjects who reported adverse drug reactions (number of ADRs)” value in series [1] (N = 35) is listed as 1 (1). Further, in series [2], the “AUEC, area under the serum insulin-time curve” value was 91.1 ± 48.6 (31.4–265) μIU·h/mL; the “Emax, maximum serum insulin level” value was 53.1 ± 25.2 (16.3–124.2) μIU/mL; the “ΔAUEC, difference in the area under the serum insulin-time curve from baseline” value is on record as −19.2 ± 46.6 (−179.9–36.1) μIU·h/mL; the “ΔEmax, difference in maximum serum insulin level from baseline” value is listed as −20.4 ± 35.5 (−142.5–21.7) μIU/mL. Also, the CLss/F in series [3] (setting [8]) is recorded as 46.9 ± 8.3 (28.4–62.4) L/h. Moreover, the “Ctrough,ss” value in series [3] (setting [9]) is given as 3.1 ± 0.7 (2.2–5.1) μg/L. In series [3] (setting [10]), the CLss/F is given as 45.6 ± 7.5 (26.5–56.1) L/h. Besides, the “Ctrough,ss” value in series [3] (setting [11]) is on record as 3.3 ± 0.7 (2.2–5.6) μg/L. The “Day on which steady-state was achieved” value in series [3] (evogliptin 5 mg once daily) was determined as 4 days. Also, in series [3] (human, plasma, oral), the Tmax was 3.5 h and the half-life was 23.6 ± 5.9 h. Further, in series [3] (human, plasma, oral, 5 mg), the AUC was determined as 113 ± 21.6 ng·h/mL, the peak level (Cmax) was 6.7 ± 1.4 ng/mL and the half-life was 28.4 ± 8.9 h. Besides, the “feτ,ss, fraction excreted unchanged in urine during the dosing interval” value in series [4] (EVO: evogliptin 5 mg once daily, urine 0–24 h, mean ± SD, N = 34) was 19.1 ± 7.2 (6.7–43.9) %. The compound further had a CL renal in series [4] of 148 mL/min. The CL renal in series [4] (5 mg) was 140 mL/min. In addition, the “Tmax, time to reach maximal plasma concentration” value in series [5] (after oral administration) is recorded as “approximately 5 h”. For the same compound, in series [6] (healthy male subjects), the “Gmax, maximum serum glucose level” value is on record as 136.7 mg/dL. Further, in series [6], the “2 h PBG, 2 hour postprandial blood glucose” value is 114.7 ± 17.3 (83–164) mg/dL; the “AUGC, area under the serum glucose-time curve” value (from here on “AUGC, area”) came out at 334.9 mg·h/dL; the “ΔAUGC, difference in the area under the serum glucose-time curve from baseline” value is recorded as −35.8 ± 39.2 (−137.6–18.5) mg·h/dL; the “ΔGmax, difference in maximum serum glucose level from baseline” value was −53.2 ± 32 (−162– −12) mg/dL. For the same compound, the “AUGC, area” value in series [6] (listed as EVO) is given as 334.9 ± 31.7 (260–406.5) mg·h/dL. Moreover, in series [7], the “Induction or inhibition of CYP enzymes” value is “did not induce or inhibit CYP enzymes”.
For `CC(C)(C)OC[C@@H]1C(=O)NCCN1C(=O)C[C@H](N)[C@H](O)c1cc(F)c(F)cc1F` [Evogliptin M8, 4(R)-hydroxyevogliptin], the “MR, metabolic ratio (AUCτ,ss of metabolite/AUCτ,ss of parent)” value in series [3] (setting [8]) is given as 0.1 ± 0.02 (0.05–0.13); in series [3] (setting [10]), 0.09 ± 0.02 (0.04–0.13). Further, the “AUCτ,ss” value was 10.4 ± 2.5 (6–17) μg·h/L in series [3] (setting [9]) and 10.3 ± 2.1 (6.8–14.7) μg·h/L in series [3] (setting [11]). In addition, the “Cmax,ss” value in series [3] (setting [9]) is 0.6 ± 0.2 (0.3–1) μg/L; in series [3] (setting [11]) it was 0.6 ± 0.2 (0.4–1.1) μg/L.
With `CCC1=C(C)CN(C(=O)NCCc2ccc(S(=O)(=O)NC(=O)N[C@H]3CC[C@H](C)CC3)cc2)C1=O` [Glimepiride, glimepiride], in series [1] (35 subjects in safety assessment), the “Number of AEs considered related to the investigational products” value is “five”. Besides, in series [1] (N = 35), the “Cold sweat: number of subjects who reported adverse drug reactions (number of ADRs)” value is given as 1 (1), the “Dizziness: number of subjects who reported adverse drug reactions (number of ADRs)” value is given as 1 (1), the “Hypoglycemia: number of subjects who reported adverse drug reactions (number of ADRs)” value was 1 (1) and the “Increased blood bilirubin: number of subjects who reported adverse drug reactions (number of ADRs)” value was 1 (1). In series [1] (N = 35), the “Nausea: number of subjects who reported adverse drug reactions (number of ADRs)” value is listed as 1 (1). In series [2], the “AUEC, area under the serum insulin-time curve” value was 141.7 ± 65.5 (40.7–318.2) μIU·h/mL; the “Emax, maximum serum insulin level” value is reported as 86.4 ± 43.8 (29.7–248.4) μIU/mL; the “ΔAUEC, difference in the area under the serum insulin-time curve from baseline” value was 17.9 ± 60.1 (−174.5–157.2) μIU·h/mL; the “ΔEmax, difference in maximum serum insulin level from baseline” value is listed as 12.9 ± 45.2 (−109.2–122.1) μIU/mL. The CLss/F in series [3] (setting [8]) is reported as 2.5 ± 0.8 (1.2–4.5) L/h. Besides, in series [3] (setting [9]), the “Ctrough,ss” value is given as 4.2 ± 6.3 (0–24.7) μg/L. Besides, the CLss/F in series [3] (setting [12]) is on record as 2.7 ± 1 (1.2–5.1) L/h. Also, the “Ctrough,ss” value in series [3] (setting [13]) is reported as 8.6 ± 10.9 (0–51.9) μg/L. The same compound showed a half-life in series [3] (human, plasma, oral) of 4.2 ± 2 h. In series [3] (human, plasma, oral, 4 mg), this compound had an AUC of 1670 ± 624 ng·h/mL, a Cmax of 327 ± 98.5 ng/mL and a half-life of 4.7 ± 2.2 h. Further, in series [5] (after oral administration), the Tmax was ≤ 3 h. The half-life in series [5] was 1.2 to 1.5 h. Besides, in series [6], the “2 h PBG, 2 hour postprandial blood glucose” value was 94.7 ± 23.9 (44–140) mg/dL; the “AUGC, area” value is given as 291.8 mg·h/dL; the “ΔAUGC, difference in the area under the serum glucose-time curve from baseline” value was −67.5 ± 60 (−179.6–69.4) mg·h/dL; the “ΔGmax, difference in maximum serum glucose level from baseline” value is −68.9 ± 25.1 (−129– −22) mg/dL. Besides, the “AUGC, area” value in series [6] (listed as GLI) is 291.8 ± 48.5 (216.1–429.6) mg·h/dL.
As for `CC(C)(C)OC[C@@H]1C(=O)NCCN1C(=O)C[C@H](N)[C@@H](O)c1cc(F)c(F)cc1F` [Evogliptin M7, 4(S)-hydroxyevogliptin], the “MR, metabolic ratio (AUCτ,ss of metabolite/AUCτ,ss of parent)” value in series [3] (setting [8]) is 0.09 ± 0.02 (0.04–0.13); in series [3] (setting [10]) it was 0.09 ± 0.02 (0.03–0.12). For the same compound, the “AUCτ,ss” value in series [3] (setting [9]) is given as 10.1 ± 2.8 (5.5–17) μg·h/L; in series [3] (setting [11]), 9.8 ± 2.4 (6.3–14.6) μg·h/L. Moreover, the “Cmax,ss” value in series [3] (setting [9]) is listed as 0.7 ± 0.2 (0.4–1.0) μg/L; in series [3] (setting [11]), 0.7 ± 0.2 (0.4–1.2) μg/L.
`CCC1=C(C)CN(C(=O)NCCc2ccc(S(=O)(=O)NC(=O)NC3CCC(CO)CC3)cc2)C1=O` (stereo not drawn) [Glimepiride M1, hydroxyglimepiride]: the “MR, metabolic ratio (AUCτ,ss of metabolite/AUCτ,ss of parent)” value in series [3] (setting [8]) is recorded as 0.39 ± 0.1 (0.19–0.62); in series [3] (setting [12]), 0.4 ± 0.11 (0.2–0.63). The “AUCτ,ss” value in series [3] (setting [9]) is listed as 652.6 ± 197.7 (387–1331.4) μg·h/L; in series [3] (setting [13]) it was 611.9 ± 180.7 (309.4–1179.5) μg·h/L. Further, the “Cmax,ss” value in series [3] (setting [9]) was 84.2 ± 19 (55.8–137) μg/L; in series [3] (setting [13]), 81.3 ± 20.6 (47.7–135.3) μg/L.

One may read the Tmax as the time at which the peak concentration occurs. One may read the half-life as the time needed for the level to fall by half in the phase considered. By AUC is commonly meant the area under the concentration-time curve, a measure of exposure. A low value points to low exposure. One may read the Cmax as the maximum level reached in the sampled fluid or tissue.
